# ChEMBL document CHEMBL1122726, “Analogues of platelet activating factor (PAF). 1. Some modifications of the alkoxy chain” (J Med Chem, 1984)
# Experiments:
# [1] = species on record: Oryctolagus cuniculus; experiment: Tested for maximum aggregation units at specified molar concentration; type: functional
# Outline: (§1)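 Platelet-rich plasma from citrated cardiac-puncture blood of unanesthetized male New Zealand white rabbits, low-speed spin. Count adjusted with platelet-poor plasma, within 350000-600000/µL. 450 µL PRP plus 50 µL compound stock solution. EC50 taken as the concentration giving 50% of that compound's own maximum aggregation, from the mean dose-response curve of experiments with two to six replicates per dose. Maximum aggregation given in aggregation units at the stated molar concentration.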
# [2] = species on record: Oryctolagus cuniculus; experiment: Tested for the molar concentration required to cause 50% of maximum aggregation
# [3] = Ratio = (MABP / platelet EC50 ) x 10 E -8; type: functional
# Outline: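 Intravenous dose lowering MABP by 50 mmHg in spontaneously hypertensive rats, divided by the EC50 for aggregation of rabbit platelet-rich plasma, then multiplied by 10^-8.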
# [4] = tested on: Rattus norvegicus; experiment: Tested for the dose needed to decrease mean arterial blood pressure (MABP) 50 mmHg in male rats, iv; type: functional
# Outline: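 Spontaneously hypertensive rats, arterial and venous catheters tunneled subcutaneously and exteriorized at the neck, studied at least 16 h after surgery while held in restraining cages. Compound dissolved in saline or 10-25% ethanol in saline, given as a rapid iv bolus at 1 mL/kg followed by a flush. Pressure read at 1-min intervals for 15 min after dosing. Maximum MABP change per rat, averaged per dose. Least-squares regression, solved for a −50 mmHg response.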
# [5] = species on record: Rattus norvegicus; experiment: Tested for the molar concentration required to cause 50% of maximum aggregation; type: functional, organism-based; outline: as §1
# [6] = species on record: Oryctolagus cuniculus; experiment: Tested for maximum aggregation units at specified molar concentration; g= No response; type: functional; outline: as §1
Compound,EC50 [2] [nM],EC50 [5] [nM],Max platelet response [1],Ratio [3],Dose [4] [µg/kg],Max platelet response [6]
CCCCCCCCCCCCCCCCCC(COP(=O)([O-])OCC[N+](C)(C)C)OC(C)=O (configuration not stated),–,3100,31,1.15,357.3,–
CCCCCCCCCCCCCCCCCCOCC(COP(=O)([O-])OCC[N+](C)(C)C)OC(C)=O (configuration not stated),16,–,79,1.98,3.17,–
CCCCCCCCCCCCCCCCOCC(COP(=O)([O-])OCC[N+](C)(C)C)OC(C)=O (configuration not stated) [PLATELET ACTIVATING FACTOR],22.2,–,71,0.56,1.25,–

# Continued, in another order:
EC50 [2] [nM],EC50 [5] [nM],Compound,Max platelet response [1],Ratio [3],Dose [4] [µg/kg],Max platelet response [6]
53,–,CCCCCCCCCCCCCCc1ccc(OCC(COP(=O)([O-])OCC[N+](C)(C)C)OC(C)=O)cc1 (configuration not stated),80,2.37,12.56,–
> 10000,–,CCCCCCCCCCCCCCCCc1ccccc1OCC(COP(=O)([O-])OCC[N+](C)(C)C)OC(C)=O (configuration not stated),–,–,–,No response
44,–,CCCCCCCCCCCCCCc1cccc(OCC(COP(=O)([O-])OCC[N+](C)(C)C)OC(C)=O)c1 (configuration not stated),70,0.1,0.43,–
